# Assay results reported in PubChem BioAssay.
# Activity calls are given as the source filed them.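 Rule for the calls, unless noted: active = GFP response above 150% of the DMSO level; inconclusive = fewer than 70 events counted for a yeast strain; inactive = the rest.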
# Experiments:
# [1] = RPL19A-GFP modulators, yeast TOR pathway, confirmation, cell-based, S. cerevisiae, flow cytometry, cherry picks, mother/daughter gates (AID 2270;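 active = GFP response below 50% of the DMSO control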); conditions: S. cerevisiae RPL19A-GFP strain, 3 h, at 10 µM, stronger effect = lower value, 100 = same GFP as DMSO wells
# [2] = LAP4-GFP expression modulators in yeast, confirmation, cell-based, cherry picks, flow cytometry, mother/daughter gates (AID 2271;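 active = GFP response above 150% of the DMSO control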;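 note: ratio of sample to DMSO plate mean so 100% equals DMSO level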); conditions: S. cerevisiae LAP4-GFP strain, 3 h, at 10 µM, stronger effect = higher value, 100 means same as DMSO control
# How it was run: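 Measured by: GFP by flow cytometry. Test system: GFP-fusion yeast strain. Input: yeast cells seeded at OD600 of 0.2. Timing: 30 °C, 3 h compound incubation, rotating. Buffer or medium: synthetic complete medium for yeast. Benchmarks: DMSO-only negative wells, rapamycin 400 ng/mL positive wells. Compound: 10 µM single dose.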
# [3] = modulators of MEP2-GFP levels in yeast, confirmation, S. cerevisiae, flow cytometry GFP, cherry picks (AID 2272;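 active = GFP response above 150% of the DMSO control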;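 note: ratio of well signal to plate DMSO mean so 100% equals DMSO level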); conditions: S. cerevisiae MEP2-GFP strain, 3 h, at 10 µM, stronger effect = higher value
# [4] = AGP1-GFP expression modulators, hit retest, confirmation, cell-based, flow cytometry, S. cerevisiae, cherry picks (AID 2273);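 note: median GFP channel fluorescence over the whole cell population gate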; conditions: S. cerevisiae AGP1-GFP strain, 3 h, at 10 µM
# [5] = modulators of CIT2-GFP expression in yeast, confirmation, S. cerevisiae, GFP fusion, cherry picks, mother/daughter gates (AID 2274); conditions: S. cerevisiae CIT2-GFP strain, flow cytometry, 3 h, at 10 µM, stronger effect = higher value
# [6] = measured here: daughter cell gate
# [7] = measured here: mother cell gate
# [8] = measured here: daughter cell gate response
# [9] = measured here: mother cell gate response
Structure (SMILES),GFP response vs DMSO [1],"GFP response vs DMSO [1, 6]","GFP response vs DMSO [1, 7]",GFP response relative to DMSO [2],"GFP response relative to DMSO [2, 8]","GFP response relative to DMSO [2, 9]",GFP response vs DMSO [3],"GFP response, % of DMSO [4]","GFP response, % of DMSO [5]","GFP response, % of DMSO [5, 6]","GFP response, % of DMSO [5, 7]"
COC(=O)Cc1ccc(OCc2ccc(Cl)nc2)cc1,97.8% (inactive),97.5%,98.6%,107% (inactive),107%,106%,97.5% (inactive),101% (inactive),95% (inactive),94.6%,94.5%
CCOC(=O)CNc1c(-c2ccccc2)nc2ccc(Cl)cn12,96% (inactive),97.8%,96.4%,109% (inactive),105%,114%,97.5% (inactive),98% (inactive),95% (inactive),98.3%,93.3%
Cc1ccc2[nH]c3c(=O)n(CC(=O)N4CCN(C)CC4)ncc3c2c1,95% (inactive),93.4%,96.2%,95.4% (inactive),96%,96.1%,98.3% (inactive),99.3% (inactive),101% (inactive),103%,101%
CCCc1nnc(NC(=O)c2nc(S(=O)(=O)Cc3cccc(C)c3)ncc2Cl)s1,95.1% (inactive),96.4%,95.2%,106% (inactive),102%,107%,103% (inactive),101% (inactive),97.2% (inactive),99.3%,98.2%
O=C(O)c1ccccc1C(=O)N1CCN(c2cccc(Cl)c2)CC1,97.2% (inactive),97%,98.1%,100% (inactive),97.9%,96.5%,97.5% (inactive),95.4% (inactive),96.4% (inactive),98.3%,95.6%
O=C1C=C(c2ccccc2)C(=O)N1Nc1ccccc1,77.5% (inactive),88.3%,64.5%,124% (inactive),96%,113%,102% (inactive),78.4% (inactive),92.6% (inactive),95.4%,78.3%
COc1ccc(-c2nc(-c3ccccc3OC)no2)cc1OC,100% (inactive),98.8%,98.6%,102% (inactive),99.1%,104%,105% (inactive),91.8% (inactive),94.4% (inactive),95.6%,93.2%
COc1ccc(NC(=O)CCN2CCN(S(=O)(=O)c3cc(Cl)ccc3OC)CC2)cc1,99% (inactive),97.8%,94.3%,99.8% (inactive),98.2%,96.2%,101% (inactive),105% (inactive),102% (inactive),100%,102%
O=c1cc(-c2c(F)c(F)c(F)c(F)c2F)oc2c(F)c(F)c(F)c(F)c12,105% (inactive),101%,101%,145% (inactive),120%,145%,131% (inactive),113% (inactive),132% (inactive),119%,118%
